# Assay results from ChEMBL document CHEMBL4041502, “Zoanthamine-Type Alkaloids from the Zoanthid Zoanthus kuroshio Collected in Taiwan and Their Effects on Inflammation” (2016).
# What was measured:
# [1] = system: Neutrophil; experiment: Anti-inflammatory activity in human neutrophils assessed as inhibition of fMLP/CB-induced superoxide anion production by measuring reduction of ferricytochrome c at 10 uM pretreated for 5 mins followed by fMLP/CB addition measured after 10 mins by spectrophotometric method relative to control; type: functional
# Procedure, shortened: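 Donor neutrophils (healthy, 20−35 y) held 2 min at 37 °C in 0.5 mg/mL ferricytochrome c with 1 mM Ca2+, then 5 min with compound, then fMLP 100 nM/cytochalasin B 1 μg/mL for 10 min. Continuous 550 nm read with stirring. SOD-inhibitable (100 U/mL) difference converted using ε = 21.1/mM/10 mm. Inhibition % at 10 μM, mean ± SEM (n = 3, 4).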
# [2] = system: Neutrophil; experiment: Anti-inflammatory activity in human neutrophils assessed as inhibition of fMLP/CB-induced elastase release at 10 uM using MeO-Suc-Ala-Ala-Pro-Val-p-nitroanilide as a substrate pretreated for 5 mins followed by fMLP/CB addition relative to control; type: functional
# Procedure, shortened: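 Neutrophils from healthy donors aged 20−35 (venipuncture), equilibrated at 37 °C for 2 min with 100 μM MeO-Suc-Ala-Ala-Pro-Val-p-nitroanilide, then exposed to compound 5 min. Stimulus: 100 nM fMLP plus 0.5 μg/mL cytochalasin B. Elastase release followed continuously at 405 nm. Percent inhibition at 10 μM versus control, mean ± SEM (n = 3, 4).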
Structure (SMILES),inhibition at 10 µM [1] [%],inhibition at 10 µM [2] [%]
CC1=CC(=O)[C@@H]2[C@@H](C1)[C@]13CO[C@@]4([C@H]1Cl)N1C[C@H]5C[C@H](C)C[C@]1(CC[C@@]4(C)[C@]1(COC(=O)C1)[C@H]3C(=O)[C@@H]2C)O5,23,25
CC1=CC(=O)[C@@H]2[C@@H](C1)[C@]13CO[C@@]4([C@H]1O)N1C[C@H]5C[C@H](C)C[C@]1(CC[C@@]4(C)[C@]1(COC(=O)C1)[C@H]3C(=O)[C@@H]2C)O5,9,6
CC1=CC(=O)[C@@H]2[C@@H](C1)[C@]1(C)C=C3N4C[C@H]5C[C@H](C)C[C@]4(CC[C@@]3(C)[C@]3(COC(=O)C3)[C@H]1C(=O)[C@@H]2C)O5,18,30
CC1=CC(=O)[C@@H]2[C@@H](C1)C13C=C4N5C[C@@H]6O[C@@]5(CC[C@@]4(C)[C@]4(COC(=O)C4)[C@H]1[C@@](O)(OC3)[C@@H]2C)C[C@@H](C)[C@@H]6O,14,25
O=c1cc(N2CCOCC2)oc2c(-c3ccccc3)cccc12 [LY-294002],99,73
CC1=CC(=O)[C@H]2[C@@H](C1)[C@]13CO[C@@]4(C1=O)N1C[C@H]5C[C@H](C)C[C@]1(CC[C@@]4(C)[C@]1(COC(=O)C1)[C@H]3C(=O)[C@@H]2C)O5,14,23
CC1=CC(=O)[C@@H]2[C@@H](C1)C13C=C4N5C[C@H]6C[C@H](C)[C@@H](I)[C@]5(CC[C@@]4(C)[C@]4(COC(=O)C4)[C@H]1[C@@](O)(OC3)[C@@H]2C)O6,24,43
CO[C@@H]1[C@@H](C)C[C@@H]2CN3[C@@]1(CC[C@@]1(C)[C@]4(COC(=O)C4)[C@H]4C(=O)[C@H](C)[C@@H]5C(=O)C=C(C)C[C@H]5[C@@]45CO[C@@]31C5=O)O2,20,33
CC1=CC(=O)[C@@H]2[C@@H](C1)[C@]13CO[C@@]4(C1=O)N1C[C@H]5C[C@H](C)C[C@]1(CC[C@@]4(C)[C@]1(COC(=O)C1)[C@H]3C(=O)[C@@H]2C)O5,7,27
CC1=CC(=O)[C@H]2[C@@H](C1)[C@]13CO[C@@]4([C@H]1O)N1C[C@H]5C[C@H](C)C[C@]1(CC[C@@]4(C)[C@]1(COC(=O)C1)[C@H]3C(=O)[C@@H]2C)O5,15,13
CC1=CC(=O)[C@@H]2[C@@H](C1)[C@]13CO[C@@]4([C@H]1O)N1C[C@H]5C[C@H](C)C[C@@]1(O5)[C@@H](O)C[C@@]4(C)[C@]1(COC(=O)C1)[C@H]3C(=O)[C@@H]2C,11,27
CC1=CC(=O)[C@@H]2[C@@H](C1)[C@]13CO[C@@]4(C1=O)N1C[C@H]5C[C@H](C)C[C@@]1(O5)[C@@H](O)C[C@@]4(C)[C@]1(COC(=O)C1)[C@H]3C(=O)[C@@H]2C,13,15
CC1=CC(=O)[C@@H]2[C@@H](C1)C13C=C4N5C[C@H]6C[C@H](C)C[C@]5(CC[C@@]4(C)[C@]4(COC(=O)C4)[C@H]1[C@@](O)(OC3)[C@@H]2C)O6,17,17
